# ANO1 activ = activates or potentiates the mouse TMEM16A chloride channel; Q8BHY3; HEK293 TMEM16A/YFP-H148Q/I152L, iodide quench fluorescence; hits give low values; B-score at 10 µM; actives 0.3% (n = 340,000); AID 623877;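 active = fluorescence-ratio B-score plate-corrected deviation score at least 3 library SD below zero, with starting fluorescence score within 5 deviations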;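 note: channel opened by trigger with iodide after compound preincubation; score built on the fluorescence ratio of max minus min over baseline; more negative score means more quench and so TMEM16A activation or potentiation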
# Target sequence (Q8BHY3 whole entry, looked up): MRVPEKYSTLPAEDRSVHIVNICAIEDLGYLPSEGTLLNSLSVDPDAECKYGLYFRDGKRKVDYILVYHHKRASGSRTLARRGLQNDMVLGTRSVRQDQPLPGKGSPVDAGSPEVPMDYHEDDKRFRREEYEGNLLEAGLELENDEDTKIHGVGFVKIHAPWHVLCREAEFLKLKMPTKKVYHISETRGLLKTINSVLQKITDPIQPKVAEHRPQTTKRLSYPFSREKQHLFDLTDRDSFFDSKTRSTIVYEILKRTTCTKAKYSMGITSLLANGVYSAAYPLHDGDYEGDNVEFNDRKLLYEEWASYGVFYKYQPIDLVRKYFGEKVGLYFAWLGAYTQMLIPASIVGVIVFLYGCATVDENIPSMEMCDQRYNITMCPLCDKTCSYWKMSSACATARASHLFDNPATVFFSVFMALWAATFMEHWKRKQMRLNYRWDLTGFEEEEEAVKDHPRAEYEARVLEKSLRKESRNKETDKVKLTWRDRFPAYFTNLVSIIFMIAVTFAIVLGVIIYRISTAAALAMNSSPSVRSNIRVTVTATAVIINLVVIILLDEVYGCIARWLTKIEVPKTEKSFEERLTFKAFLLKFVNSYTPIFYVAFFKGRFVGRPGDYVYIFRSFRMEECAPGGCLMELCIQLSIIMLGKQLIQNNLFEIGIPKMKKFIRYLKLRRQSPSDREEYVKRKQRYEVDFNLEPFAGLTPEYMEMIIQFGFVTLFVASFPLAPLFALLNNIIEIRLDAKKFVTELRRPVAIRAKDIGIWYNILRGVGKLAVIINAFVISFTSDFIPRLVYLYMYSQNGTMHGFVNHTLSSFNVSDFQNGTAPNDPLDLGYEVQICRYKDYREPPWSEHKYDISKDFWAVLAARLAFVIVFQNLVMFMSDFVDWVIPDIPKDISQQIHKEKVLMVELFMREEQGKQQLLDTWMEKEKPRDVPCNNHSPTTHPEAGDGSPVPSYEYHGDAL
# VIM-2 inh = inhibitors of Pseudomonas aeruginosa VIM-2 metallo-beta-lactamase | purified VIM-2, nitrocefin hydrolysis, epi-absorbance fluorescence | inhibition, % at 5.6 µM | actives 0.89% (n = 290,000) | AID 1527;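 active = inhibition above the mean of all tested compounds plus 3 SD, cutoff set per screening run, cut at about 7.5% in these data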;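 note: red hydrolysis product quenches plate fluorescence so inhibitors raise well fluorescence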
# IMP-1 inh = blocks Pseudomonas aeruginosa IMP-1 metallo-beta-lactamase; purified IMP-1, nitrocefin hydrolysis, epi-absorbance fluorescence; inhibition, % at 5.6 µM; actives 0.45% (n = 290,000);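 active = inhibition above the mean plus 3 SD of all compounds in the same screening run, cut at about 4.5% in these data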
#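 system = purified recombinant IMP-1 beta-lactamase | amount = 0.2 nM IMP-1, as dispensed | medium = HEPES buffer pH 7.1 with ZnSO4 and Brij 35 | times = 25 °C, 15 min preincubation, 25 min reaction | detection = plate fluorescence quenching by hydrolysis product, ex 480/em 530 nm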
# CHT inh = inhibitors of human choline transporter CHT; Q9GZV3; AID 488975; B-score at 10 µM; actives 0.86% (n = 310,000); CHT-expressing cells, membrane potential dye, choline response; hits give low values;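 active = B-score over 3 SD under the library average, and starting fluorescence ratio not unusually high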;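 note: choline stimulus applied at its EC90 after an EC20 pre-addition; B-score computed on integrated fluorescence ratio after choline addition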
# CHT PAM = allosteric activators of human choline transporter CHT; Q9GZV3; CHT-expressing cells, membrane potential dye, choline EC20; hits give high values; LV-AA mutant CHT in HEK293 cells; B-score at 10 µM; actives 0.49% (n = 310,000); AID 488977;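 active = initial fluorescence not abnormally high and integrated response B-score, plate-corrected, over 3 SD above library mean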
# ANO1 block = inhibitors of mouse TMEM16A calcium-activated chloride channel; HEK293 TMEM16A/YFP iodide influx fluorescence, ionomycin; normalized B-score (activity score, 25-100; higher = stronger inhibition) at 10 µM; actives 1.2% (n = 310,000);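 active = ratio plate-corrected score three or more library SD toward inhibition, starting fluorescence score within five deviations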;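 note: score derived from kinetic fluorescence span divided by baseline fluorescence per well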
# TMEM16A reconf = re-confirmation of mouse TMEM16A chloride channel inhibitors | actives 39% (n = 2,300) | inhibition, % at 10 µM | HEK293 TMEM16A/YFP-H148Q, iodide quench fluorescence; ionomycin added to raise cell calcium | AID 652189 | shares compounds with ANO1 block;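 active = mean duplicate percent inhibition, scaled so buffer wells are 0 and the reference blocker 100, over three buffer SD above buffer mean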
# HEK293 Ca mobil = alters calcium mobilization in TMEM16A HEK293 cells, counter-screen; calcium response (% of ionomycin), % at 10 µM; actives 2% (n = 2,300); AID 652231; shares compounds with ANO1 block; TMEM16A/YFP HEK293, Fluo4 calcium mobilization;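 active = duplicate-averaged calcium signal over 20% of the ionomycin maximum, relative to buffer baseline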;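 note: each well's signal is peak minus trough fluorescence divided by its pre-addition baseline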
# Parental YFP cnt = parental YFP-HEK293 iodide quench counter-screen activity. shares compounds with ANO1 block. ionomycin. YFP ratio F(max-min)/F0 at 10 µM. 2,300 tested, under 10 active. AID 652233;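 active = yellow fluorescent protein signal ratio exceeding the buffer control mean by over 5 SD of those controls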;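 note: ratio is mean of duplicate wells from kinetic YFP trace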
# ClC-1 rat inh = selectivity of TMEM16A inhibitors: inhibition of rat ClC-1 chloride channel | shares compounds with ANO1 block | CHO ClC-1-YFP, iodide influx fluorescence quench; iodide control reads 0, buffer control 100 | ratio percent, % at 10 µM | 2,300 tested, under 10 active;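 active = duplicate-mean ratio percent above the mean of iodide-only control wells, which defines zero, plus 5 of their SD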;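 note: higher percent means stronger block of ClC-1 iodide influx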
# A number is an active result; - = inactive; . = no result shown. Most compounds without a hit are left out; they make up all but 3.4% or so of the library.
SMILES,ANO1 activ,VIM-2 inh,IMP-1 inh,CHT inh,CHT PAM,ANO1 block,TMEM16A reconf,HEK293 Ca mobil,Parental YFP cnt,ClC-1 rat inh
Cc1ccc(S(=O)(=O)N2CCN(Cc3ccccc3)CC2)s1,-,.,.,.,.,.,.,.,.,.
COc1ccc(Cl)c2c1[nH]c1nc(SCc3cccnc3)nnc12,-,-,-,-,-,-,.,.,.,.
COc1ccc(-n2c(C)cc(C(=O)COC(=O)Cn3cnc4ccccc43)c2C)cc1,-,-,-,-,-,100,23%,-,-,-
Clc1c(Cl)c(Cl)c2n[nH]nc2c1Cl,-,-,-,-,-,100,44%,-,-,-
CCN(CC)S(=O)(=O)c1ccc(NC(=O)C(OC)c2ccccc2)cc1 (configuration not stated),-,-,-,-,-,25,-,-,-,-
O=C(Cn1[nH]c(=O)c2ccccc2c1=O)OCC(=O)N(Cc1ccccc1)Cc1ccccc1,-,-,-,-,-,100,-,24%,-,-
CCN(c1ccccc1)S(=O)(=O)c1cc(NC(=O)Nc2ccccc2C#N)ccc1Cl,-,-,-,-,-,25,-,-,-,-
CCn1c(SCC(=O)N2CCOCC2)nc2oc3c(Cl)cc(Cl)cc3c(=O)c2c1=O,.,-,-,-,-,-,32%,-,-,-
Cc1cccc2cc(CN(CCCN(C)C)C(=S)NCCc3ccccc3)c(=O)[nH]c12,-,-,-,-,-,-,.,.,.,.
CC1(C)C(C=C(Cl)Cl)C1C(=O)N/N=C/c1ccccc1F (configuration not stated),-,-,-,-,-,25,-,-,-,-
COC(=O)Cn1cccc1C(=O)c1ccccc1,-,-,-,-,-,-,.,.,.,.
O=C(c1cc2nc(-c3ccccc3)cc(C(F)(F)F)n2n1)N1CCOCC1,-,-,-,-,-,-,.,.,.,.
CCN(c1ccccc1)S(=O)(=O)c1ccc(N2CCN(c3ccc(O)cc3)CC2)nc1,-,.,.,.,.,.,.,.,.,.
Cc1ccc(-n2c(-c3ccc(Cl)cc3)c[n+]3c2CCC3)cc1,-,-,-,-,-,-,.,.,.,.
Cc1cc(C2(c3ccc(O)c(C)c3)C(=O)Nc3ccccc32)ccc1O,-,-,-,-,-,100,-,-,-,-
COc1ccc(C(=O)OCCc2ccc(O)cc2)cc1,-,-,-,-,-,25,-,-,-,-
c1ccc2c(c1)[nH]c1c(N3CCC4(CC3)OCCO4)ncnc12,-,-,-,-,-,-,.,.,.,.
Cc1ccc(N2CCN(C(=O)NC3CCCCC3)CC2C)cc1 (configuration not stated),-,-,-,-,-,-,.,.,.,.
Cc1ccc(C(=O)CSc2nc(C(C)C)nc3ccccc23)cc1,-,-,-,-,-,100,-,-,-,-
COc1ccc(N2CCn3c2nc2c3c(=O)n(CCCc3ccccc3)c(=O)n2C)c(OC)c1,-,-,-,-,-,100,22%,-,-,-
COc1ccc(CCNc2nc(-c3sc(C)nc3C)cs2)cc1OC,-,-,-,-,-,100,34%,-,-,-
COCC(=O)N1CCC(n2nccc2NC(=O)CCOc2ccccc2)CC1,-,-,-,-,-,-,.,.,.,.
O=C(CSC1CC(=O)N(CC(c2ccccc2)c2ccccc2)C1=O)Nc1ccc(Cl)cc1 (configuration not stated),-,-,-,-,-,25,-,-,-,-

# Compound activity as filed in PubChem.
